Measurements taken from the array DNA melting data of Ke et al. (doi:10.1101/2024.01.08.574731).

Key:
[1] = melting temperature; fluorescence melt of hairpins on a sequencing array, two-state fit, raised by 9.35 °C to match UV melts; conditions: sodium 0.088 M
How it was run: (§1)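 Bootstrapped two-state fits yielded melting temperature and folding enthalpy for library hairpins. Cy3 fluorescence, with annealed Cy3 and quencher oligos, was imaged on a sequenced MiSeq flow cell in 50 mM Na-HEPES pH 8.0, 25 mM NaCl in 2.5 °C steps up to 60 °C, and normalised to pre-quench Cy3 and to control constructs. Four replicates were combined by inverse variance, and fitted temperatures were raised by 9.35 °C to match UV melts.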

[2] = folding enthalpy; higher = less favourable; fluorescence melt of hairpins on a sequencing array, two-state fit; conditions: sodium 0.088 M
How it was run: as §1

| Sequence | Tm [1] | folding enthalpy [2] |
| --- | --- | --- |
| GCAATGCGAAAGCTGTGC (((..((....))..))) | 48.4 °C | -20.6 kcal/mol |
| GTAGCCGAAAGGCGTTAC ((((((....)))..))) | 38.9 °C | -8 kcal/mol |
| GATCAAACTTTGATC ((((((...)))))) | 41.9 °C | -31.6 kcal/mol |
| GCTCTCGAAAGAGAGAGC ((((((....)))..))) | 57.2 °C | -19.5 kcal/mol |
| GATCGACGAAAGTCTATC (((.(((....))).))) | 37.1 °C | -26.8 kcal/mol |
| GCGAGTTTCGC ((((...)))) | 51 °C | -17.3 kcal/mol |
| GTCCGACGAAAGTCAGAC (((.(((....))).))) | 50 °C | -23.5 kcal/mol |
| GGTGTTGGAAACAACATC (.(((((....))))).) | 48.2 °C | -24.3 kcal/mol |
| GCGACTGTCGC ((((...)))) | 48 °C | -33 kcal/mol |
| GGAATGGGAAACCATCCC ((.((((....)))).)) | 38.6 °C | -24 kcal/mol |
| GCGCAGCGAAAGCTCTGC ((..(((....)))..)) | 38.5 °C | -7.6 kcal/mol |
| GGATCACGAAAGTGTCC (((.(((....)))))) | 49.8 °C | -25.4 kcal/mol |
| GATCCTCGAGAGGATC ((((((....)))))) | 56.8 °C | -42.7 kcal/mol |
| GACTAGGGAAACCCAGTC ((((.((....)).)))) | 40.2 °C | -30.1 kcal/mol |
| GAACATGAAAATGTTC ((((((....)))))) | 52 °C | -28.9 kcal/mol |
| GTGCTGCGAAAGCACAC (((.(((....)))))) | 55.3 °C | -19.4 kcal/mol |
| GGCATCGAAAGATCCGCC ((((((....)))..))) | 49.3 °C | -19.2 kcal/mol |
| GGCCACGAAAGTGTGCC ((((((....))).))) | 64 °C | -25.9 kcal/mol |
| GCAATATCGAAAGATTGC (((..(((....)))))) | 39.5 °C | -25.5 kcal/mol |
| GTGGAGTCGAAAGACCAC (((..(((....)))))) | 44.9 °C | -20.6 kcal/mol |
| GCAAGGCGAAAGCTGTGC (((..((....))..))) | 52.8 °C | -18.1 kcal/mol |
| GTGCGCGAAAGCGAACAC ((((((....)))..))) | 58.5 °C | -12.6 kcal/mol |
| GTCGACGAAAGTCTGAC ((((((....))).))) | 49.5 °C | -21.8 kcal/mol |
| GTCGTCGAAAGACTAGAC ((((((....)))..))) | 42.5 °C | -18.4 kcal/mol |

| Sequence | Tm [1] | folding enthalpy [2] |
| --- | --- | --- |
| GCGAATCGAAAGATGCGC (((.(((....))).))) | 60.6 °C | -42.4 kcal/mol |
| CGAGGCGGAAACGCGTCG (((.(((....))).))) | 62.5 °C | -32.1 kcal/mol |
| GATCTATGGATAGATC ((((((....)))))) | 43 °C | -29.5 kcal/mol |
| GTGCCACGAAAGTGACAC (((.(((....))).))) | 56.5 °C | -40.9 kcal/mol |
| GTGGTCGAAAGACACCAC ((((((....)))..))) | 42.4 °C | -15.6 kcal/mol |
| GGTAAAGGAAACTTTACC (((((((....))))))) | 52.1 °C | -47.8 kcal/mol |
| GTAGACACGAAAGTGTAC (((..(((....)))))) | 32 °C | -10.5 kcal/mol |
| GTGTAAGGAAACTTGCAC (((.(((....))).))) | 45.1 °C | -31 kcal/mol |
| GAGTTAGAAATAACTC ((((((....)))))) | 43.2 °C | -31.5 kcal/mol |
| GCTATTCGAAAGAAGAGC (((.(((....))).))) | 51.1 °C | -39.9 kcal/mol |
| GCACGCCCGAAAGGGTGC (((..(((....)))))) | 49.9 °C | -11.8 kcal/mol |
| GTCTCCGAAAGGATAGAC ((((((....)))..))) | 41 °C | -23.8 kcal/mol |
| GCAAGTGGAAACACTTAC (.(((((....))))).) | 34.6 °C | -18.7 kcal/mol |
| GGCAAGCGAAAGCTGCC (((.(((....)))))) | 68.9 °C | -33.4 kcal/mol |
| GCTGCGACGAAAGTCAGC (((..(((....)))))) | 51.4 °C | -13.4 kcal/mol |
| GCGGCCGAAAGGCTCGC ((((((....))).))) | 68.8 °C | -23.5 kcal/mol |
| GAGGAACGAAAGTTACTC (((.(((....))).))) | 54.5 °C | -39.3 kcal/mol |
| GTTCATGGAAACATGAGC (.(((((....))))).) | 43.9 °C | -23.4 kcal/mol |
| GCGGATGCCCGC ((((....)))) | 55 °C | -14.4 kcal/mol |
| GCTGGCGGAAACGTCAGC ((((.((....)).)))) | 61.2 °C | -43.2 kcal/mol |
| GCCTCCCGAAAGGGTGGC (((.(((....))).))) | 67.9 °C | -36.1 kcal/mol |
| GATCAACCATTTGATC ((((((....)))))) | 42.3 °C | -32.8 kcal/mol |
| GGGTTTGGAAACGAACCC (((((.(....).))))) | 52.3 °C | -59.2 kcal/mol |
| GAGCACGCGAAAGCGCTC (((..(((....)))))) | 47.6 °C | -12.8 kcal/mol |

| Sequence | Tm [1] | folding enthalpy [2] |
| --- | --- | --- |
| GGACCCCGAAAGGGTTCC (((.(((....))).))) | 52.5 °C | -23.2 kcal/mol |
| GCTCAACGAAAGTTAGC (((.(((....)))))) | 41.1 °C | -22.2 kcal/mol |
| GTCAGTGGAAACACTGGC (.(((((....))))).) | 54.7 °C | -24.8 kcal/mol |
| GATCTCAGCGAGATC ((((((...)))))) | 56.6 °C | -35.3 kcal/mol |
| GATCCCACAAGGGATC ((((((....)))))) | 64.7 °C | -30.6 kcal/mol |
| GAGATTGCGAAAGCACTC (((..(((....)))))) | 29.5 °C | -11.3 kcal/mol |
| GATGGTGGAAACGCCATC (((((.(....).))))) | 53.4 °C | -44.2 kcal/mol |
| GTCGGTGGAAACATCGAC ((((.((....)).)))) | 53.9 °C | -45.1 kcal/mol |
| GCGGGATCCCGC ((((....)))) | 59.3 °C | -41.9 kcal/mol |
| GTTCTAGGAAACTAGAAC (((((((....))))))) | 53.1 °C | -35 kcal/mol |
| GATCGTTGCTACGATC ((((((....)))))) | 56.3 °C | -35.9 kcal/mol |
| GCGATCGAAAGATAACGC ((((((....)))..))) | 44.3 °C | -26.2 kcal/mol |
| GTTGACGAAAGTCGAAC ((((((....))).))) | 45.4 °C | -18.4 kcal/mol |
| GAGTCAGGAAACTAACTC ((((.((....)).)))) | 25.4 °C | -12.4 kcal/mol |
| GCGGGCATCCGC ((((....)))) | 67 °C | -24.5 kcal/mol |
| GATCGGGCGACCGATC ((((((....)))))) | 63.1 °C | -44.9 kcal/mol |
| CGCGGAACTTCCGCG ((((((...)))))) | 61.3 °C | -37.8 kcal/mol |
| GCGAGGGGAAACCCCCGC (((.(((....))).))) | 59.6 °C | -27.5 kcal/mol |
| AGAAACCGAAAGGCTTCT ((((.((....)).)))) | 40.9 °C | -28.4 kcal/mol |
| GATCAGTCTCCTGATC ((((((....)))))) | 49.4 °C | -39.1 kcal/mol |
| GCGAGGCGAAAGCTACGC (((..((....))..))) | 62 °C | -24.3 kcal/mol |
| GACGTGGGAAACCATGTC (((.(((....))).))) | 51.4 °C | -42.7 kcal/mol |
| GTGAGGCGAAAGCCACAC (((.(((....))).))) | 59.6 °C | -26.5 kcal/mol |
| GCGTTGCGAAAGCAGAGC ((..(((....)))..)) | 63.4 °C | -35.8 kcal/mol |

| Sequence | Tm [1] | folding enthalpy [2] |
| --- | --- | --- |
| GTCTTCGAAAGAAAGGAC ((((((....)))..))) | 26.7 °C | -10.7 kcal/mol |
| GTTGATGGAAACATCGAC ((.((((....)))).)) | 48.5 °C | -35.9 kcal/mol |
| GTAGGGTCGAAAGACTAC (((..(((....)))))) | 32.5 °C | -12.2 kcal/mol |
| GCTTCTGAAAAGAAGC ((((((....)))))) | 60 °C | -31.9 kcal/mol |
| GATCCGGTTCGGATC ((((((...)))))) | 63.6 °C | -31.5 kcal/mol |
| GCTACGCGAAAGCGAGC (((.(((....)))))) | 56.5 °C | -15.8 kcal/mol |
| GGTTAAGGAAACTTAGCC ((.((((....)))).)) | 38.5 °C | -28 kcal/mol |
| GAATCGCGAAAGCGGTTC (((.(((....))).))) | 61.7 °C | -30.3 kcal/mol |
| GCTGACGAAAGTCGTAGC ((((((....)))..))) | 47.1 °C | -21.6 kcal/mol |
| ACCTTGAAAAAGGT (((((....))))) | 47.3 °C | -13.4 kcal/mol |
| GATCGTTCCTACGATC ((((((....)))))) | 56.7 °C | -41.9 kcal/mol |
| GGCGAGGGAAACCTCGTC (.(((((....))))).) | 60.8 °C | -36.4 kcal/mol |
| GCGGTGATCCGC ((((....)))) | 54.8 °C | -28.1 kcal/mol |
| GATCGATCGCTCGATC ((((((....)))))) | 52.4 °C | -37.3 kcal/mol |
| GATCAGAAACCTGATC ((((((....)))))) | 44.1 °C | -36.9 kcal/mol |
| GGCGACGAAAGTCATGCC ((((((....)))..))) | 52.5 °C | -27.2 kcal/mol |
| GTGTGTGGAAACATACAC ((((.((....)).)))) | 48.6 °C | -39.6 kcal/mol |
| GCGGATCCGAAAGGACGC (((..(((....)))))) | 53.3 °C | -25.6 kcal/mol |
| GACGCTGGAAACAGCATC ((.((((....)))).)) | 41.3 °C | -12.7 kcal/mol |
| GTACATGCGAAAGCATAC (((..(((....)))))) | 28.7 °C | -8.62 kcal/mol |
| GCTCTGGGAAACCGGAGC ((((.((....)).)))) | 57.2 °C | -52.9 kcal/mol |
